Data as given in ChEMBL document CHEMBL4308830, “Design, Synthesis, and Characterization of 4-Undecylpiperidine-2-carboxamides as Positive Allosteric Modulators of the Serotonin (5-HT) 5-HT2C Receptor” (J Med Chem, 2018).
Active and inactive are the calls of the source.

What was measured:
[1] = test system: Rattus norvegicus; experiment: Increase in WAY163909-induced suppression of spontaneous locomotor activity in Sprague-Dawley rat assessed as reduction in total ambulation at 5 mg/kg, ip cotreated with WAY163909 at 15 mins post 5-HT2C antagonist SB242084 treatment measured for 30 mins; format: functional, organism-based
Summary of the method: (§1)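 Rats (n = 9–10/group) received SB242084 (1 mg/kg ip) or vehicle (8% 2-hydroxypropyl-β-cyclodextrin) 15 min before ip WAY163909 (1 mg/kg) plus compound (5 mg/kg). They were placed in monitors immediately; ambulations and vertical activity were totalled over 30 min. Analysis: ANOVA with Bonferroni comparisons.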

[2] = test system: Rattus norvegicus; experiment: Drug discrimination in WAY163909-trained Sprague-Dawley rat assessed as increase in WAY163909-appropriate lever responding at 0.5 mg/kg, ip treated 15 mins prior to test relative to control; format: functional
Summary of the method: (§2)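 Water-restricted male Sprague–Dawley rats were trained to discriminate WAY163909 (0.75 mg/kg ip, 15 min pretreatment) from saline under FR20, to a criterion of ≥80% correct for 10 sessions. Test doses were given ip 15 min before test: compound alone (0.125–1.0 mg/kg) or compound 0.5 mg/kg plus WAY163909 0.5 mg/kg. Read-out was % drug-lever responding; only rats completing FR20 within 15 min were counted.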

[3] = target: D(1A) dopamine receptor (Homo sapiens) (UniProt P21728); experiment: Displacement of [3H]-SCH23390 from recombinant human D1R expressed in HEKT cell membranes at 10 uM after 90 mins by scintillation counting method relative to control
[4] = test system: Rattus norvegicus; experiment: Effect on inactive lever presses in Sprague-Dawley rat at 1 mg/kg, ip administered as single dose 15 mins prior to self administration of cocaine; format: organism-based; details: in vivo, 0.25 h
Summary of the method: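 Catheterized male Sprague–Dawley rats self-administered cocaine (0.75 mg/kg/infusion iv, each paired with light/pump cue) in 14 daily 180 min sessions, reaching FR5 stability. After 24 h they received saline (1 mL/kg ip) or compound (1 mg/kg ip) 15 min before a cue reactivity test.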

[5] = AUC (0 to infinity) in Sprague-Dawley rat at 5 mg/kg, iv administered as single dose; format: ADME, organism-based; design: dose 5 mg/kg, time infinity, route intravenous; details: in vivo
[6] = test system: Rattus norvegicus; experiment: Increase in WAY163909-induced suppression of spontaneous locomotor activity in Sprague-Dawley rat assessed as reduction in total ambulation at 5 mg/kg, ip administered as single dose measured for 30 mins; format: functional, organism-based; summary of the method: as §1
[7] = Volume of distribution at steady state in Sprague-Dawley rat at 5 mg/kg, iv administered as single dose; format: ADME, organism-based; details: in vivo
[8] = Oral bioavailability in Sprague-Dawley rat at 10 mg/kg administered as single dose; format: ADME, organism-based; details: in vivo
[9] = AUC (0 to infinity) in Sprague-Dawley rat at 10 mg/kg, po administered as single dose; format: ADME, organism-based; design: dose 10 mg/kg, time infinity, route oral; details: in vivo
[10] = test system: Rattus norvegicus; experiment: Drug discrimination in WAY163909-trained Sprague-Dawley rat assessed as increase in WAY163909-appropriate lever responding at 0.5 mg/kg, ip co-treated with WAY163909 15 mins prior to test relative to control; format: functional; summary of the method: as §2
[11] = target: D(1B) dopamine receptor (Homo sapiens) (UniProt P21918); experiment: Displacement of [3H]-SCH23390 from recombinant human D5R expressed in HEKT cell membranes at 10 uM after 90 mins by scintillation counting method relative to control
[12] = target: 5-hydroxytryptamine receptor 6 (Homo sapiens) (UniProt P50406); experiment: Displacement of [3H]-LSD from recombinant human 5-HT6R expressed in HEK cell membranes at 10 uM after 90 mins by scintillation counting method relative to control
[13] = test system: Rattus norvegicus; experiment: Suppression of spontaneous locomotor activity in Sprague-Dawley rat assessed as reduction in total vertical activity at 5 mg/kg, ip administered as single dose measured for 30 mins; format: functional, organism-based
Summary of the method: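 Male Sprague–Dawley rats naive to activity monitors (n = 7–8/group) received saline (1 mL/kg ip) or compound (0.5, 1 or 5 mg/kg ip) immediately before testing. Ambulations and vertical counts were taken in 5 min bins for 90 min and totalled over the first 30 min. Analysis: one-way ANOVA with Dunnett's comparisons to vehicle.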

[14] = target: D(3) dopamine receptor (Homo sapiens) (UniProt P35462); experiment: Displacement of [3H]-N-methylspiperone from recombinant human D3R expressed in HEK cell membranes at 10 uM after 90 mins by scintillation counting method relative to control
Summary of the method: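 Single-concentration screen at 10 μM test compound, each target labelled with the radioligand given in the line. The read-out is mean % inhibition of specific radioligand binding (n = 4). Targets above 50% inhibition went on to full competition isotherms, and Ki came from best-fit IC50 by the Cheng–Prusoff equation.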

[15] = target: T1, 5-hydroxytryptamine receptor 2C (Homo sapiens) (UniProt P28335); experiment: Intrinsic agonist activity at human 5-HT2CR expressed in CHO cells assessed as induction of intracellular calcium release at 1 nM incubated for 15 mins measured every 1 sec for 120 secs by calcium-4 dye based FLIPR assay; format: functional, cell-based
T1 sequence (whole entry): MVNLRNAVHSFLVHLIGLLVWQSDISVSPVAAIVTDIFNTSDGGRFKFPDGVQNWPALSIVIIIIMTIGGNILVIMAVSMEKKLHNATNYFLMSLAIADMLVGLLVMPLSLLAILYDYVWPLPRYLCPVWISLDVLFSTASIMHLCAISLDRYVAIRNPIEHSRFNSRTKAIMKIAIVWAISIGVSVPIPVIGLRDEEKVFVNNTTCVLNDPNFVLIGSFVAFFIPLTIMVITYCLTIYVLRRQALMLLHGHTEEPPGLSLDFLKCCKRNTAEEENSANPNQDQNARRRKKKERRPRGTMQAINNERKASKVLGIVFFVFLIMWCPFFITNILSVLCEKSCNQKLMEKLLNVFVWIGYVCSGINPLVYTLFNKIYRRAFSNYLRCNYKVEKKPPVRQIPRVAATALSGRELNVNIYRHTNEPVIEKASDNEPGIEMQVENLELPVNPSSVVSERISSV
Summary of the method: (§3)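 CHO cells stably expressing human unedited INI 5-HT2CR were plated, serum-starved 3 h, then loaded with Calcium 4 dye plus 2.5 mM probenecid (60 min 37 °C, then 15 min RT). Compound (1 nM) was added; the read after this addition gave intrinsic agonism. 5-HT (10 pM–10 μM) followed 15 min later. FLIPR-TETRA: 10 s baseline, 1 s reads for 120 s after compound and 360 s after 5-HT. Emax came from 4-parameter fits, ≥3 biological replicates in triplicate.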

[16] = Cmax in Sprague-Dawley rat at 10 mg/kg, po administered as single dose; format: ADME, organism-based; design: dose 10 mg/kg, route oral; details: in vivo
[17] = target: 5-hydroxytryptamine receptor 3A (Homo sapiens) (UniProt P46098); experiment: Displacement of [3H]-LY278584 from recombinant human 5-HT3R expressed in HEK cell membranes at 10 uM after 90 mins by scintillation counting method relative to control
[18] = target: T1, 5-hydroxytryptamine receptor 2C (Homo sapiens); experiment: Positive allosteric modulation of human 5-HT2CR expressed in CHO cells assessed as 5-HT-induced intracellular calcium release at 1 nM preincubated for 15 mins followed by 5-HT addition by calcium-4 dye based FLIPR assay (reference value: 100%); format: functional, cell-based; summary of the method: as §3
[19] = Tmax in Sprague-Dawley rat at 10 mg/kg, po administered as single dose; format: ADME, organism-based; details: in vivo

Chain of 5-hydroxytryptamine receptor 3A (Homo sapiens) (P46098 whole entry): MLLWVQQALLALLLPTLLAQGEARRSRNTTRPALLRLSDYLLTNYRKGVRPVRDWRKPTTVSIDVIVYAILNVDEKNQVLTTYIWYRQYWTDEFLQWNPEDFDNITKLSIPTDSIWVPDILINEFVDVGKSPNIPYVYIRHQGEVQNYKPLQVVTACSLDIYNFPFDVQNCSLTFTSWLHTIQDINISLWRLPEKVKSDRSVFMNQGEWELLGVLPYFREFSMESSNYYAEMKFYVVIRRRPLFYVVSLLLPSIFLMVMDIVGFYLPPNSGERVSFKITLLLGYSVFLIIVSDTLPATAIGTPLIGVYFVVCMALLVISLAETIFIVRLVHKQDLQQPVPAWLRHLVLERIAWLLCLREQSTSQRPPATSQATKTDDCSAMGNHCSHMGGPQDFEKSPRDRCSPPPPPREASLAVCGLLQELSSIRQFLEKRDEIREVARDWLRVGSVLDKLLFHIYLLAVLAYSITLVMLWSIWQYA
Chain of 5-hydroxytryptamine receptor 6 (Homo sapiens) (P50406 whole entry): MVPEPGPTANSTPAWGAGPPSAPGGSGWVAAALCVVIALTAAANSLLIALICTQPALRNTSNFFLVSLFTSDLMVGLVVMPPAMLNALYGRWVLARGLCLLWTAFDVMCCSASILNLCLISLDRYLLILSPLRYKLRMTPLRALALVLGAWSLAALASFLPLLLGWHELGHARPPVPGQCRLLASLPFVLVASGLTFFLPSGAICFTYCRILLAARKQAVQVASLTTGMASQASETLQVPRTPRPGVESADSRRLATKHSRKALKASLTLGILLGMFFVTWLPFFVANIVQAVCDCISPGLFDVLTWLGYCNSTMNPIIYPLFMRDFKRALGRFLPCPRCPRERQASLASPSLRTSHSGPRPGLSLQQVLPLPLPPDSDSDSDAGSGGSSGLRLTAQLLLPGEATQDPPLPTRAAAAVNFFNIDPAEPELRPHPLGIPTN
Chain of D(3) dopamine receptor (Homo sapiens) (P35462 whole entry): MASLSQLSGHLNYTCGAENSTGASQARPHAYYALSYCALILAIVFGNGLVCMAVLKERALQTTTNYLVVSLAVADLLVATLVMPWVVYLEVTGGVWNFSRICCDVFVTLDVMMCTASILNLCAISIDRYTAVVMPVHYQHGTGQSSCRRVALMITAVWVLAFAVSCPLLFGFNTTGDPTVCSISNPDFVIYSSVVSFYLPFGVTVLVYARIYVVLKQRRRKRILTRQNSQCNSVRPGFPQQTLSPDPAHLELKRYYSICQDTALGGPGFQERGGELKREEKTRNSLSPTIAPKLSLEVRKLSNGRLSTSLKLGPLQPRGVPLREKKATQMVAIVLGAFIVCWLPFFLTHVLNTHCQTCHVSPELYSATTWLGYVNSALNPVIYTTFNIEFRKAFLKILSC
Chain of D(1A) dopamine receptor (Homo sapiens) (P21728 whole entry): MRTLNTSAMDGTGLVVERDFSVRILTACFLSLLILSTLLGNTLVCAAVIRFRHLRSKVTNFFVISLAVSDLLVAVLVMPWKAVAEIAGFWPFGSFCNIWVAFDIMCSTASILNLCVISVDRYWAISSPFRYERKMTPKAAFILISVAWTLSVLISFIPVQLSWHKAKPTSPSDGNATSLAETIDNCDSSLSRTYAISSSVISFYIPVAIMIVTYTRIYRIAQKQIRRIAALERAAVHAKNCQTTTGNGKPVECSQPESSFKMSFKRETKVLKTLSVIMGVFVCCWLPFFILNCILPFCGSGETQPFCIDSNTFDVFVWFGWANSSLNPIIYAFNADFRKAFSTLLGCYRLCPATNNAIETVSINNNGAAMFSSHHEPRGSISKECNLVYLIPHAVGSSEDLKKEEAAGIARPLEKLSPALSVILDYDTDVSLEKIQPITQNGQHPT
Chain of D(1B) dopamine receptor (Homo sapiens) (P21918 whole entry): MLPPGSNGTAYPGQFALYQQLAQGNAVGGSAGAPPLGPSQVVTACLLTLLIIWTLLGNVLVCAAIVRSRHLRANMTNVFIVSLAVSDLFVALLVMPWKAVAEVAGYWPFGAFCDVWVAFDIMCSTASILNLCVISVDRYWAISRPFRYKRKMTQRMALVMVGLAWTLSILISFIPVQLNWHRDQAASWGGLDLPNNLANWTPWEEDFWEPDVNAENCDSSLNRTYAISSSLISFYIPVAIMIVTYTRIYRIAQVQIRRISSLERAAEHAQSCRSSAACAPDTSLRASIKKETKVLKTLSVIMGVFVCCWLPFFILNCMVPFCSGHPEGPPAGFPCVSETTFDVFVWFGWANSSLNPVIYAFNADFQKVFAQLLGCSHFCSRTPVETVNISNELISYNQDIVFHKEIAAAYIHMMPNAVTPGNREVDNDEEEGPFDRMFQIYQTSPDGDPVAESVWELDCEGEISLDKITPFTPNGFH

SMILES: CCCCCCCCCCC[C@@H]1CCN[C@H](C(=O)NCC(O)CO)C1 (relative stereo)
- Activity [1]: inactive
- Activity [2]: 30%
- inhibition [3]: 29.3%
- Activity [4]: Non-Toxic
- AUC [5]: 939 ng·h/mL
- Activity [6]: Active
- Vdss [7]: 35.07 L/kg
- F [8]: 39.1%
- AUC [9]: 737 ng·h/mL
- Activity [10]: 95%
- inhibition [11]: 32.5%
- inhibition [12]: 18.1%
- Activity [13]: Active
- inhibition [14]: 71.4%
- Activity [15]: inactive
- Cmax [16]: 68.1 ng/mL
- inhibition [17]: 27%
- Emax [18]: 123%
- Tmax [19]: 3.3 h
